The values that follow come from ChEMBL document CHEMBL4017489, “Design, Synthesis, and Evaluation of New Selective NM23-H2 Binders as c-MYC Transcription Inhibitors via Disruption of the NM23-H2/G-Quadruplex Interaction” (J Med Chem, 2017).

In data set [1] the test system is SiHa. The data set is described as follows: Antiproliferative activity against human SiHa cells harboring NM23-H2 siRNA up to 2 uM after 24 hrs by real-time cellular activity assay. The class given is functional, cell-based. Summed up: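 SiHa cells precultured 24 h, transfected with 30 nM NM23-H2 siRNA for 6 h, dosed up to 2 μM 24 h after siRNA; growth followed by impedance-based real-time cell analysis.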

Data set [2] has as its system SiHa. Description: Cell cycle arrest in human SiHa cells assessed as accumulation at S phase at 2 uM after 9 hrs by propidium iodide staining based flow cytometry (reference value: 13 %). The class given is functional. In outline:
(§1)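 SiHa cells (2.0 × 10^5 per well) plated 24 h, then exposed to 2 μM compound or left untreated for 3, 6, 9, 12, 24, 36 or 48 h. Cells washed in PBS, fixed overnight in ice-cold 70% ethanol, treated with 20 μg/mL RNase A for 30 min at 37 °C, stained with PI, and read by flow cytometry at 488 nm. Phase percentages compared with untreated control; at least three experiments.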
(In general: A flow cytometer gives signals particle by particle.)

Data set [3] relates to SiHa. Description: Cell cycle arrest in human SiHa cells assessed as accumulation at S phase at 2 uM after 3 hrs by propidium iodide staining based flow cytometry (reference value: 13%). Type of data set: functional. Summed up: as §1
Data set [4] in a line: Induction of apoptosis in mouse primary mesangial cells at 0.5 to 2 uM after 48 hrs by Annexin V-FITC/propidium iodide based flow cytometric analysis. The following applies: primary mesangial cell. Summed up: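 Primary cultured mouse mesangial cells treated at the same concentrations as SiHa cells. Stained with annexin V-FITC and PI and analysed by flow cytometry.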
Data set [5] can be described thus: Binding affinity to Htg21 telomeric G-quadruplex DNA (unknown origin) at 40 uM after 30 mins by SPR analysis. In general terms: In SPR one partner is held on a chip, and binding of the other changes the refractive index at the surface.
In data set [6] the test system is SiHa. The data set is described as follows: Antitumor activity against human SiHa cells xenografted in BALB/C nude mouse assessed as tumor weight at 2.5 mg/kg, ip administered daily after 3 weeks (reference value: 511.6 mg). Type of data set: functional. A general note: In xenograft studies the graft and the host belong to different species.
Data set [7] is described as follows: Anticlonogenic activity against mouse primary mesangial cells at 0.03125 to 0.5 uM after 14 days by crystal violet staining based assay. Type of data set: ADME. As to conditions: primary mesangial cell, 336 h. In outline: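 Colony formation: SiHa cells and primary cultured mouse mesangial cells exposed to 0.5, 0.25, 0.125, 0.0625 and 0.03125 μM for 14 days, DMSO as negative control; three repeats.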

The test system of data set [8] is SiHa. The data set is described as follows: Induction of apoptosis in human SiHa cells assessed as early apoptotic cells at 0.5 uM after 48 hrs by Annexin V-FITC/propidium iodide based flow cytometric analysis (reference value: 1.4 %). Type of data set: functional.
Data set [9] concerns SiHa. The data set is described as follows: Cell cycle arrest in human SiHa cells assessed as accumulation at G2/M phase at 2 uM after 48 hrs by propidium iodide staining based flow cytometry (reference value: 39 %). The class given is functional. In outline: as §1
For data set [10], the system named is SiHa. Description: Induction of apoptosis in human SiHa cells assessed as late apoptotic cells at 0.5 uM after 48 hrs by Annexin V-FITC/propidium iodide based flow cytometric analysis (reference value: 0.7 %). Type of data set: functional.
The subject of data set [11] is SiHa. Description: Antitumor activity against human SiHa cells xenografted in BALB/C nude mouse assessed as tumor growth inhibition at 2.5 mg/kg, ip administered daily after 3 weeks relative to control. Type of data set: functional. The following applies: 504 h, read-out: TGI.
Data set [12] concerns the target T1, Nucleoside diphosphate kinase B (Homo sapiens, UniProt P22392). The data set is described as follows: Binding affinity to NM23-H2 in human SiHa cells assessed as disruption of protein interaction with c-myc G-quadruplex DNA by measuring decrease in c-MYC mRNA level after 9 hrs by RT-PCR analysis. Type of data set: cell-based. Summed up: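 SiHa cells treated at 0, 0.5, 1.0, 2.0 μM for 9 h; TRIzol RNA, 1.5 μg reverse-transcribed with oligo(dT); semiquantitative PCR, 30 cycles, 58 °C annealing; bands normalized to β-actin, untreated 100%; three repeats.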

Data set [13] deals with T2, Nucleoside diphosphate kinase B (Homo sapiens, UniProt P22392, H118F). Description: Binding affinity to N-terminal NT-647-NHS labeled NM23-H2 H118F mutant (unknown origin) after 30 mins by MST analysis.
Data set [14] concerns SiHa. The data set is described as follows: Cell cycle arrest in human SiHa cells assessed as accumulation at G2/M phase at 2 uM after 3 hrs by propidium iodide staining based flow cytometry (reference value: 39%). The class given is functional. In outline: (§2)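 SiHa cells plated 24 h, treated at 2 μM for 3–48 h; fixed in ice-cold 70% ethanol overnight, RNase A 20 μg/mL 37 °C 30 min, PI-stained, flow cytometry at 488 nm; phase percentages quantified; at least three experiments.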

For data set [15], the target named is T1, Nucleoside diphosphate kinase B. Description: Binding affinity to NM23-H2 in human SiHa cells assessed as disruption of protein interaction with c-myc G-quadruplex DNA by measuring decrease in c-MYC protein expresson at 1 to 2 uM after 48 hrs by Western blot analysis. The class given is cell-based. Summed up: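 SiHa cells treated 48 h; lysates (30 μg) on 10% SDS-PAGE, nitrocellulose, anti-c-MYC overnight at 4 °C, HRP secondary, chemiluminescence; β-actin internal control; three repeats.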

Data set [16] deals with SiHa. The data set is described as follows: Cell cycle arrest in human SiHa cells assessed as accumulation at G0/G1 phase at 2 uM after 9 hrs by propidium iodide staining based flow cytometry (reference value: 48 %). Type of data set: functional. In outline:
as §2

The subject of data set [17] is SiHa. Description: Induction of apoptosis in human SiHa cells assessed as early apoptotic cells at 2 uM after 48 hrs by Annexin V-FITC/propidium iodide based flow cytometric analysis (reference value: 1.4 %). The class given is functional.
Data set [18] concerns Nucleoside diphosphate kinase B (Homo sapiens), P22392 [F60A]. Description: Binding affinity to N-terminal NT-647-NHS labeled NM23-H2 F60A mutant (unknown origin) up to 50 uM by SPR analysis.
Data set [19] deals with T2, Nucleoside diphosphate kinase B. Description: Binding affinity to NM23-H2 H118F mutant (unknown origin) by SPR analysis.
Data set [20] has as its target T1, Nucleoside diphosphate kinase B. Description: Binding affinity to NM23-H2 in human SiHa cells assessed as decrease in NM23-H2 to c-myc G-quadruplex DNA interaction after 9 hrs by Chromatin immunoprecipitation assay. The class given is cell-based. In outline: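 SiHa cells treated 9 h; chromatin immunoprecipitated overnight at 4 °C with anti-NM23-H2 (3 μg), rabbit IgG control; c-MYC promoter fragment PCR-amplified, gel bands normalized to input, untreated set 100%; three repeats.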

In data set [21] the test system is SiHa. The data set is described as follows: Induction of apoptosis in human SiHa cells assessed as late apoptotic cells at 2 uM after 48 hrs by Annexin V-FITC/propidium iodide based flow cytometric analysis (reference value: 0.7 %). Type of data set: functional.
For data set [22], the system named is SiHa. Description: Cell cycle arrest in human SiHa cells assessed as accumulation at G0/G1 phase at 2 uM after 48 hrs by propidium iodide staining based flow cytometry (reference value: 48 %). Type of data set: functional. In outline:
as §2

Data set [23] concerns SiHa. Description: Cell cycle arrest in human SiHa cells assessed as accumulation at sub-G1 phase at 2 uM after 24 hrs by propidium iodide staining based flow cytometry relative to control. The class given is functional. Summed up: as §1
Data set [24] relates to SiHa. Description: Cell cycle arrest in human SiHa cells assessed as accumulation at G0/G1 phase at 2 uM after 36 hrs by propidium iodide staining based flow cytometry (reference value: 48 %). Type of data set: functional. In outline:
as §2

The source made the active and inactive calls. The calls are words filed in the database; no cut-off is given here.

T1 sequence (P22392 whole entry): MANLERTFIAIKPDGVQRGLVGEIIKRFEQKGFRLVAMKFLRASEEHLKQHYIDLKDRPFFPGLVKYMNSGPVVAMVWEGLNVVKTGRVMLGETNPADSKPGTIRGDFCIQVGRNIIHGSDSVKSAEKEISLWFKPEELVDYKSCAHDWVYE
T2 sequence (P22392 whole entry H118F): as the sequence (P22392 whole entry) above, with H118F counted along it
Nucleoside diphosphate kinase B (Homo sapiens), P22392 [F60A], sequence (P22392 whole entry F60A): as the sequence (P22392 whole entry) above, with F60A counted along it

Regarding `CN(C)CCCNc1cc2nc3n(c(=O)c2cc1F)CC/C3=C\c1ccc(OCc2ccccc2)cc1O`, the result (with SiHa [1]; in data set [5]; in data set [18]) was inactive. The Activity was 12% in the data set on SiHa [2]; 11% with SiHa [3]; “Non-Toxic” in [4]; 265.9 mg with SiHa [6]; “Non-Toxic” in data set [7]; 11.8% with SiHa [8]. For the same molecule, the Activity with SiHa [9] was 0%; in the data set with SiHa [10] it was 5.1%; in data set [12], “Dose-dependent effect”; in the data set with SiHa [14], 38%; in the data set with SiHa [16], 67%; in the data set with SiHa [17] it was 4.8%. Moreover, the Activity result was “Dose-dependent effect” in data set [20]; 90.3% with SiHa [21]; 0% with SiHa [22]; 64% in the data set with SiHa [23]; 1% with SiHa [24]. Moreover, the inhibition in vivo at 2.5 mg/kg with SiHa [11] amounted to 48%. Further, the Kd (as a rule, the equilibrium constant for the complex coming apart) in data set [13] came out at 7.7 µM; in data set [19], 47 µM. For the same molecule, the result in [15] was Active.
